Results: PubChem BioAssay
Calls of active or inactive are those of the source.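 How the source made its calls, unless noted: active means GFP response above 150% of the DMSO level; inconclusive means fewer than 70 events counted for a yeast strain; inactive means the rest.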

Columns and labels:
[1] = hit retest on RPL19A-GFP reporter strain – cell-based, S. cerevisiae, flow cytometry, cherry picks, mother/daughter gates, confirmation (AID 2270;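 active means GFP response below 50% of the DMSO control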); details: 3 h, at 10 µM, stronger effect = lower value, 100 = same GFP as DMSO wells
[2] = yeast TOR pathway reporter LAP4-GFP change – cell-based, cherry picks, flow cytometry, mother/daughter gates, confirmation (AID 2271;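 active means GFP response above 150% of the DMSO control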;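 further: ratio of sample to DMSO plate mean so 100% equals DMSO level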); details: S. cerevisiae LAP4-GFP strain, 3 h, at 10 µM, stronger effect = higher value, 100 means same as DMSO control
Procedure, shortened: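 Test system: GFP-fusion yeast strain / Amount: 0.2 OD600 cells / Buffer or medium: SC medium / Dosing: 10 µM single dose / Incubation: compound exposure 3 h at 30 °C, end-over-end rotation / Detection: HT flow cytometry, GFP fluorescence channel / Evaluation: median GFP fluorescence as percent of plate-mean DMSO wells / Control set: DMSO-only negative wells, rapamycin 400 ng/mL positive wells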

[3] = TOR pathway reporter MEP2-GFP, retest of hits – S. cerevisiae, flow cytometry GFP, cherry picks, confirmation (AID 2272;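 active means GFP response above 150% of the DMSO control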;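 further: ratio of well signal to plate DMSO mean so 100% equals DMSO level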); details: S. cerevisiae MEP2-GFP strain, 3 h, at 10 µM, stronger effect = higher value
[4] = yeast AGP1-GFP fluorescence change, single-dose – cell-based, flow cytometry, S. cerevisiae, cherry picks, confirmation (AID 2273);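 further: median GFP channel fluorescence over the whole cell population gate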; details: S. cerevisiae AGP1-GFP strain, 3 h, at 10 µM
[5] = TOR pathway CIT2 reporter hit retest – S. cerevisiae, GFP fusion, cherry picks, mother/daughter gates, confirmation (AID 2274); details: S. cerevisiae CIT2-GFP strain, flow cytometry, 3 h, at 10 µM, stronger effect = higher value
[6] = measured here: daughter cell gate
[7] = measured here: mother cell gate
[8] = measured here: daughter cell gate response
[9] = measured here: mother cell gate response

Row | SMILES | GFP response vs DMSO [1] | GFP response vs DMSO [1, 6] | GFP response vs DMSO [1, 7] | GFP response relative to DMSO [2] | GFP response relative to DMSO [2, 8] | GFP response relative to DMSO [2, 9] | GFP response vs DMSO [3] | GFP response, % of DMSO [4] | GFP response, % of DMSO [5] | GFP response, % of DMSO [5, 6] | GFP response, % of DMSO [5, 7]
1 | CCOc1ccccc1/C=C/C(=O)c1ccc(Cl)cc1 | 98.2% (inactive) | 97.1% | 98.5% | 99.2% (inactive) | 99.2% | 97.2% | 98.3% (inactive) | 102% (inactive) | 103% (inactive) | 103% | 102%
2 | Cc1cccc(NC(=O)/C(C#N)=C/c2ccccc2Cl)n1 | 91.2% (inactive) | 91% | 86.6% | 147% (inactive) | 133% | 145% | 153% (inactive) | 109% (inactive) | 112% (inactive) | 117% | 103%
3 | Cc1nnc(N2C(=O)c3cccc4cccc(c34)C2=O)s1 | 94.9% (inactive) | 93.3% | 94.4% | 96.5% (inactive) | 94.4% | 96.4% | 106% (inactive) | 100% (inactive) | 101% (inactive) | 101% | 102%
4 | CCCN(CCC)S(=O)(=O)c1ccc(C(=O)Nc2nnc(-c3cc(OC)cc(OC)c3)o2)cc1 | 98.2% (inactive) | 99.4% | 99% | 91.5% (inactive) | 91.2% | 91.9% | 102% (inactive) | 93.9% (inactive) | 101% (inactive) | 101% | 101%
5 | Oc1ccc(N=Nc2ccccc2)o1 | 111% (inactive) | 113% | 106% | 180% (active) | 153% | 173% | 124% (inactive) | 111% (inactive) | 118% (inactive) | 119% | 110%
6 | COc1ccc(N2CCN(C(=O)CCc3nnc4ccc(N5CCCC5)nn34)CC2)cc1 | 101% (inactive) | 99.2% | 101% | 96.2% (inactive) | 98.7% | 97.2% | 100% (inactive) | 97.8% (inactive) | 104% (inactive) | 101% | 104%
7 | Cc1ccccc1N1C(=O)C(Cl)=C(N2CCN(c3ccccc3)CC2)C1=O | 100% (inactive) | 98.7% | 100% | 101% (inactive) | 102% | 102% | 100% (inactive) | 93% (inactive) | 95.2% (inactive) | 94.8% | 94.4%
8 | O=C(c1cc([N+](=O)[O-])cc([N+](=O)[O-])c1)N(Cc1nnc(-c2ccccc2Cl)o1)C1CC1 | 102% (inactive) | 101% | 105% | 96.2% (inactive) | 97.2% | 99.3% | 102% (inactive) | 97.2% (inactive) | 107% (inactive) | 103% | 109%
9 | Cc1cccc(NC(=O)CCCN2C(=O)c3cccc4cccc(c34)C2=O)c1 | 101% (inactive) | 96.9% | 100% | 94.4% (inactive) | 95.9% | 94.1% | 99% (inactive) | 98.8% (inactive) | 98.8% (inactive) | 97.4% | 99.3%
10 | CCCc1nn(-c2ccccc2)c2c1C(c1cccs1)C(C#N)=C(N)O2 (centres undefined) | 101% (inactive) | 100% | 102% | 90.2% (inactive) | 92.5% | 95.2% | 95.7% (inactive) | 95.9% (inactive) | 102% (inactive) | 98.1% | 102%
11 | COCC(=O)Nc1cc([N+](=O)[O-])ccc1C | 99.5% (inactive) | 101% | 99.8% | 101% (inactive) | 99.3% | 99.5% | 102% (inactive) | 98.4% (inactive) | 99.3% (inactive) | 100% | 98%
12 | Cc1ccc(C)c(Cn2ncc3ccccc32)c1 | 95.8% (inactive) | 98.1% | 95.4% | 100% (inactive) | 97.5% | 104% | 106% (inactive) | 90.7% (inactive) | 94.4% (inactive) | 95.8% | 92.6%
13 | Cc1c(C(=O)NCCSCc2cccc(C(F)(F)F)c2)cnn1-c1ccc(F)cc1 | 102% (inactive) | 103% | 103% | 98.8% (inactive) | 96.5% | 98.5% | 104% (inactive) | 99.1% (inactive) | 108% (inactive) | 102% | 108%
14 | CCOC(=O)CS(=O)(=O)c1nc(-c2ccc(F)cc2)cc(C(F)(F)F)n1 | 109% (inactive) | 113% | 102% | 170% (active) | 170% | 165% | 113% (inactive) | 108% (inactive) | 116% (inactive) | 123% | 106%
